# From ChEMBL document CHEMBL1141594, “Synthesis, radiosynthesis, and biological evaluation of new proteasome inhibitors in a tumor targeting approach” (J Med Chem, 2008)
# pIC50: −log10 of the molar value. Residues, ends and D or L forms follow the SMILES beside them. *: point of attachment. Cbz = O=C(OCc1ccccc1)*
# Columns and labels:
# [1] = Biodistribution in lung of C57/BL6 mouse bearing B16 cells at 0.07 uM, iv; format: ADME, organism-based, C57Bl/6; settings: read-out: Drug uptake
# Procedure, shortened: (§1)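 ¹²⁵I-labelled compound given to C57Bl/6J mice with subcutaneous B16 melanoma. Organs and tissues sampled at 15 min, 30 min, 1 h, 3 h and 6 h post-injection. Radioactivity expressed as % injected dose per unit organ mass. Feces and urine collected over 72 h for elimination.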
# [2] = Biodistribution in tumor of C57/BL6 mouse bearing B16 cells assessed as remaining drug level at 0.07 uM, iv after 6 hrs; format: ADME, organism-based, C57Bl/6, Neoplasm; settings: read-out: Drug uptake; procedure, shortened: as §1
# [3] = Biodistribution in tumor of C57/BL6 mouse bearing B16 cells assessed as remaining drug level at 0.07 uM, iv after 3 hrs; format: ADME, organism-based, C57Bl/6, Neoplasm; settings: read-out: Drug uptake; procedure, shortened: as §1
# [4] = Ratio of biodistribution in tumor to blood in C57/BL6 mouse bearing mouse B16 cells; format: ADME, organism-based, C57Bl/6
# [5] = Biodistribution in liver of C57/BL6 mouse bearing B16 cells at 0.07 uM, iv; format: ADME, organism-based, C57Bl/6; settings: read-out: Drug uptake; procedure, shortened: as §1
# [6] = Biodistribution in tumor of C57/BL6 mouse bearing B16 cells at 0.07 uM, iv after 15 mins; format: ADME, organism-based, C57Bl/6, Neoplasm; settings: read-out: Drug uptake; procedure, shortened: as §1
# [7] = Biodistribution in kidney of C57/BL6 mouse bearing B16 cells at 0.07 uM, iv; format: ADME, organism-based, C57Bl/6; settings: read-out: Drug uptake; procedure, shortened: as §1
# Mus musculus = experiment: Drug metabolism in C57/BL6 mouse bearing B16 cells assessed as elimation in faeces and urine at 0.07 uM, iv after 72 hrs; format: ADME, organism-based, C57Bl/6; settings: in vivo; procedure, shortened: as §1
# B16 = experiment: Growth inhibition of mouse B16 cells after 48 hrs; format: functional, cell-based; settings: B16, 48 h
# Procedure, shortened: (§2)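 DMEM with 10% fetal calf serum, monolayer culture. 5 × 10³ cells/well seeded and left 24 h at 37 °C, 5% CO₂, humidified. Exposed 48 h to increasing concentrations. Growth measured with Hoechst 33342 dye. IC₅₀ is the mean ± SD of three independent experiments, each in triplicate. Compounds tested as hydrochloride salts.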
# [8] = Growth inhibition of human IPC227F cells after 48 hrs; format: functional; procedure, shortened: as §2
Compound,tissue uptake at 0.07 µM [5] [%ID/g],pIC50 (B16),pIC50 [8],other results
CCN(CC)CCNC(=O)c1ccc(C(=O)N[C@@H](CC(C)C)C(=O)N[C@@H](CC(C)C)C(=O)N[C@H](C=O)CC(C)C)c([125I])c1.Cl,8.9,–,–,"tissue uptake at 0.07 µM [1]: 16.3 %ID/g; tissue uptake at 6 h, 0.07 µM [2]: 1.2 %ID/g; tissue uptake at 3 h, 0.07 µM [3]: 1.2 %ID/g; Kp [4]: ≥ 1; tissue uptake at 0.25 h, 0.07 µM [6]: 2.7 %ID/g; tissue uptake at 0.07 µM [7]: 4.9 %ID/g; Activity (Mus musculus): 87%"
CCN(CC)CCNC(=O)c1ccc(C(=O)N[C@@H](CC(C)C)C(=O)N[C@@H](CC(C)C)C(=O)N[C@H](C=O)CC(C)C)c(I)c1,–,5.75,5.45,–
CCN(CC)CCNC(=O)c1ccc(C(=O)N[C@@H](CC(C)C)C(=O)N[C@@H](CC(C)C)C(=O)N[C@H](C=O)CC(C)C)c(NNN2CCCC2)c1,–,6.28,5.73,–
CCN(CC)CCNC(=O)c1ccc(C(=O)N[C@@H](CC(C)C)C(=O)N[C@@H](CC(C)C)C(=O)N[C@H](C=O)CC(C)C)c(/N=N/N2CCCC2)c1,–,7.70,6.74,–
CCN(CC)CCNC(=O)c1ccc(C(=O)N[C@@H](CC(C)C)C(=O)N[C@@H](CC(C)C)C(=O)N[C@H](C=O)CC(C)C)cc1,5.95,5.89,6.19,–
CC(C)C[C@@H](C=O)NC(=O)[C@H](CC(C)C)NC(=O)[C@H](CC(C)C)NC(=O)OCc1ccccc1 (Cbz-Leu-Leu-Leu-aldehyde),–,7.38,7.11,–
